Most compounds without a hit are left out; they make up all but 1.6% or so of the library.
HNF4A DNA FP: change in binding of human HNF4 alpha to DNA; P41235; HNF4a-FITC DNA binding, fluorescence polarization, 1 h; activity change, % at 10 µM; actives 0.3% (n = 360,000); AID 1224865; in the data active = activity change above about 30%, passing the limit was not always enough
Rpn11 block: Rpn11 (human) deubiquitinase inhibition; O00487; human 26S proteasome, Ub4-pepOG fluorescence polarization; 20S core pre-blocked with epoxomicin; inhibition, % at 20 µM; actives 0.59% (n = 360,000); AID 588493;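 active = inhibition at 20 µM, scaled to each plate's controls, above about 33%, limit read from the data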
TPT1 inhibitor: inhibitors of Candida albicans tRNA 2'-phosphotransferase TPT1; inhibition, % at 5 µM; actives 0.81% (n = 300,000); recombinant caTPT1, FP RNA substrate dephosphorylation;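 active = inhibition above the mean of all tested compounds plus 3 SD, set per screening campaign, cut at about 24% in these data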;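 also: plate controls were DMSO alone for no effect and ferristatin control at 100 nM for full effect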
CSN deneddyl inh: blocks human CSN-mediated cullin deneddylation; inhibition, % at 12.5 µM; actives 0.38% (n = 360,000); Purified CSN, SCF-Nedd8-OG deneddylation, fluorescence polarization; Q92905; AID 651999;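 active = pattern-corrected inhibition above about 35%, with an unprinted fluorescence ratio check between 0.5 and 1.5, limit read from the data, passing the limit was not always enough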;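 also: 0% = enzyme with substrate and 100% = substrate without enzyme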
Target sequence (Q92905 whole entry, looked up, one chain of several): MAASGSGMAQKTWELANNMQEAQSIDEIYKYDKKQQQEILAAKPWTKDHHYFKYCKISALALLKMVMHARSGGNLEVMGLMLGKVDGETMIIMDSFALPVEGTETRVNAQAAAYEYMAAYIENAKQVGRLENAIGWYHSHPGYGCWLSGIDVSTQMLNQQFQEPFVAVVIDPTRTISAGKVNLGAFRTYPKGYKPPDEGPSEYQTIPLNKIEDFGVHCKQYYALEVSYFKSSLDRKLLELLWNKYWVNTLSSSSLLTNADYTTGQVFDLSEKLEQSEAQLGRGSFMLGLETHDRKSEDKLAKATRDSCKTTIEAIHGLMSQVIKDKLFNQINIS
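Test system: purified human Csn5 enzyme expressed in HEK293T cells. Amount: 0.24 nM enzyme. Reagent: SCFSkp2-Nedd8OG substrate at 10 nM final. Schedule: 90 min incubation of compound, enzyme and substrate at room temperature. Detection: fluorescence polarization. Read-out: % inhibition of substrate cleavage by Csn5.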
SENP1 FRET inh: SENP1 (human) catalytic domain inhibition; Q9P0U3; recombinant SENP1 catalytic domain, CyPet-SUMO1-YPet FRET cleavage; inhibition, % at 10 µM; actives 0.21% (n = 360,000); AID 624204;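 active = inhibition at least 30% at 10 µM, raw YFP signal under a set limit, fluorescence ratio 0.5 to 1.5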;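 also: 0% = enzyme with DMSO and 100% = no enzyme wells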
Target sequence (Q9P0U3 419-644 limits assumed): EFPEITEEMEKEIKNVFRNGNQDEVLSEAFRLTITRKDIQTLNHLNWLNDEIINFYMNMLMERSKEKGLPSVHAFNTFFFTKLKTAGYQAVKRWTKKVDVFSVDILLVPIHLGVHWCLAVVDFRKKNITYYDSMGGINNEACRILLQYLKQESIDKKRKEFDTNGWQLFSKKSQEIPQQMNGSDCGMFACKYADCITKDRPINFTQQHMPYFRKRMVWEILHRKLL
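Material: hSENP1 catalytic domain, recombinant; medium: Tris pH 8 with BME, BSA, NP40 and catalase; compound: single concentration of 10 µM compound, 0.5% DMSO final; technique: FRET read of cyan and yellow fluorescence; timing: 50 min enzyme reaction, room temperature, light-protected; reagent: SFCypet-SUMO1-SFYpet substrate at 25 nM; control set: no-enzyme low, enzyme-DMSO high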
TPT1 inh confirm: confirmation of Candida albicans TPT1 inhibitors | inhibition, % at 5 µM | shares compounds with TPT1 inhibitor | recombinant caTPT1, fluorescence polarization, RNase T1 coupled | AID 2149 | actives 74% (n = 2,400);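 active = inhibition above the primary screen limit, the mean inhibition of all tested compounds plus 3 SD, cut at about 25% in these data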
RNase T1 inh: RNase T1 inhibition in TPT1 counter-screen; AID 2153; RNase T1 cleavage, fluorescence polarization, 1536-well; inhibition, % at 5 µM; shares compounds with TPT1 inhibitor; actives 83% (n = 2,400);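 active = inhibition above the solvent-only control well mean plus 3 SD, limit set per screening run, cut at about 23% in these data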;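 also: plate controls were DMSO wells with enzyme for no effect and wells without RNase T1 for full effect; inhibitors block cleavage so intact labeled substrate keeps polarization high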
Target sequence (P00651 whole entry, looked up): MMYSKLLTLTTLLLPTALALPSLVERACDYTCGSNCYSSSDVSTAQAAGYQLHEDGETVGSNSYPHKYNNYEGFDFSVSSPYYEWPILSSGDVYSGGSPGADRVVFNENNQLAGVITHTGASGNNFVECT
The depositor's hits bear a star; · = no result shown.

SMILES | HNF4A DNA FP | Rpn11 block | TPT1 inhibitor | CSN deneddyl inh | SENP1 FRET inh | TPT1 inh confirm | RNase T1 inh
COc1cc(C2(C)SCCCS2)cc(OC)c1OC | 0 | · | · | -3 | -4 | · | ·
O=C(Nc1ccc2c(c1)OCCO2)C(=O)c1c[nH]c2ccccc12 | 1 | 4 | 0 | -4 | 3 | · | ·
O=C(NC1CCSC1=O)c1cccc(Cl)c1 (centres undefined) | 3 | -5 | 31* | -3 | -1 | 6 | 8
CCN1C(=O)[C@@H]2Cc3c([nH]c4ccccc34)C(c3ccc(OC)cc3)N2C1=S (some centres undefined) | 43* | · | 65* | 24 | -33 | 48* | 60*
COc1cc(Cl)c(C)cc1NC(=O)CSC1=NCCS1 | 1 | 1 | · | -3 | 0 | · | ·
O=C1C=C(Nc2ccc(Cl)cc2)CC(c2ccc(Cl)cc2)C1 (centres undefined) | 1 | -11 | 2 | 2 | -38 | · | ·
CCOc1ccc(/C=C2/SC(=S)N(C(C(=O)O)c3ccccc3)C2=O)cc1OCC (centres undefined) | 4 | 34 | · | 1 | -47 | · | ·
CCOC(=O)c1sc(N)c(C#N)c1CSc1nc2ccc(C)cc2[nH]1 | 5 | 8 | 11 | 5 | -19 | · | ·
CC(C)(C)c1csc(NC(=O)Cc2cccs2)n1 | -2 | 5 | 99* | 5 | -7 | 11 | 15
CC(C)(C)NS(=O)(=O)c1cc(C(=O)Nc2sccc2C#N)ccc1Cl | 28 | · | 36* | 31 | 4 | 32* | 43*
N=c1oc2cc(O)ccc2cc1C(=O)Nc1ccc(Br)cc1 | 26 | 16 | 8 | 8 | -27 | · | ·
O=C1c2cccc3c(N4CCCCC4)ccc(c23)C(=O)N1CCO | -30 | -103 | 50* | -70 | -24 | 4 | 18
N=C1/C(=C\c2coc3ccc(O)cc3c2=O)C(=O)N=C2SC=CN12 | 30 | · | 65* | 69 | -35 | 67* | 76*
CCN(CC)c1ccc(CN(C(=O)c2cccs2)C2CCS(=O)(=O)C2)cc1 (centres undefined) | -1 | 2 | -1 | -3 | 0 | · | ·
CCOC(=O)/C(=C\Nc1ccccc1C(F)(F)F)Sc1ncc(C(F)(F)F)cc1Cl | 1 | -2 | 0 | 2 | 1 | · | ·
Oc1ccc(Cl)cc1N=Cc1sc2ccccc2c1Cl | 4 | 16 | 11 | 2 | 5 | · | ·
COc1ccc(-n2c(SCC(=O)C(C)(C)C)nc3c(sc(=S)n3-c3ccccc3)c2=O)c(OC)c1 | 2 | -1 | -1 | -5 | -3 | · | ·
O=C1NC(=Nc2ccccc2)S/C1=C\c1ccccc1 | -1 | 2 | -1 | 1 | -1 | · | ·
Cc1ccccc1Cc1c(C)nc2nc(SCC(=O)NCCCN3CCCCC3)nn2c1C | 9 | -16 | -2 | -4 | 0 | · | ·
CCOC(=O)c1c(NC(=S)Nc2cccc(C)c2)sc2c1CC(C)(C)SC2 | 4 | · | 31* | -2 | -76 | 26* | 32*
COc1cccc(C(=O)OCC(=O)N2CCC(Cc3ccccc3)CC2)c1OC | 0 | 2 | · | -4 | 1 | · | ·
Cn1c(-c2c(N)n(C3CCCC3)c3nc4ccccc4nc23)nc2ccccc21 | 10 | 14 | 39* | 4 | -23 | 43* | 51*
CCOC(=O)Cn1cnc2sc3c(c2c1=O)CCC3 | 0 | 2 | 36* | 4 | -23 | 15 | 23*
COc1ccc(NC(=O)c2cc(S(=O)(=O)Nc3ccc(OC)cc3)cs2)cc1 | 1 | 0 | 47* | -5 | 3 | 5 | 7
Oc1[nH]c2ccc(Br)cc2c1N=Nc1ccc(F)cc1 | -90 | -106 | 6 | -68 | 13 | · | ·
SMILES | HNF4A DNA FP | Rpn11 block | TPT1 inhibitor | CSN deneddyl inh | SENP1 FRET inh | TPT1 inh confirm | RNase T1 inh
CN(C)c1ccc(/C=C(/NC(=O)c2ccccc2)C(=O)NCCN2CCOCC2)cc1 | 5 | 25 | 49* | 9 | 11 | 11 | 17
COc1ccc2cc(C(=O)N/N=C/c3sc4ccccc4c3O)ccc2c1 | 133 | · | 136* | 66 | -29 | 135* | 126*
N#Cc1c(N)n(Cc2ccccc2)c(=O)c2cc([N+](=O)[O-])ccc12 | -8 | -34 | 1 | -4 | -27 | · | ·
O=C(O)c1ccccc1SCC(=O)N1CCc2ccccc21 | -2 | -6 | 139* | -1 | 2 | 1 | 4
COc1ccc(Cl)cc1C=CC=Nc1ccccc1O | 19 | 20 | · | 10 | 2 | · | ·
CSc1ccc(CN2CCN(C(=O)CC(C)C)CC2)cc1 | -4 | 0 | 26* | 1 | 2 | 7 | 12
O=C(NNC(=S)NC1CCCCC1)c1sc2ccccc2c1Cl | 4 | -4 | -6 | -14 | 0 | · | ·
CC[n+]1c(/C=C/C=C/N(C(C)=O)c2ccccc2)sc2cc(OC)ccc21 | · | · | 56* | · | · | 76* | 81*
CN(C)c1ccc(/C=N/N=C2/NC(=O)/C(=C/c3ccc([N+](=O)[O-])cc3)S2)cc1 | 5 | 12 | 44* | 1 | 40 | 49* | 63*
CCN(CC)c1ccc(/C=N/NC(=O)c2cccc(S(=O)(=O)N3CCOCC3)c2)c(O)c1 | 7 | 10 | 41* | -4 | -36 | 58* | 67*
O=C(NCc1ccccn1)c1cccc(S(=O)(=O)NCc2ccccc2)c1 | 5 | -9 | -2 | 0 | -1 | · | ·
Cc1ccc(C)c(N2C(=N)S/C(=C\c3ccc(-c4ccccc4C(=O)O)o3)C2=O)c1 | 18 | 37 | 59* | 4 | -26 | 41* | 53*
COc1ccc(-n2c(O)c(/C=N/NS(=O)(=O)c3cc(C)ccc3C)c3ccccc3c2=O)cc1OC | 147 | · | 109* | 56 | -26 | 94* | 98*
CCCN1CCc2c(sc(NC(=O)c3ccc(S(=O)(=O)N(C)c4ccccc4)cc3)c2C(N)=O)C1 | 34* | 38 | 107* | 9 | -21 | 113* | 115*
CCOC(=O)/C=C1\SCC(=O)N1Cc1nnc(-c2ccccc2Br)o1 | 31 | 21 | 31* | 17 | -7 | 31* | 40*
COc1ccc(NC(=S)NNC(=O)CNc2ccc(Cl)cc2)cc1 | 4 | -3 | 1 | -3 | 1 | · | ·
COc1ccc(Nc2nnc(SCC3CCCO3)s2)cc1 (centres undefined) | 2 | -6 | 2 | 1 | 2 | · | ·
Cc1ccc(C)n1-c1cccc(C(=O)Nc2ccccc2)c1 | 1 | -4 | 38* | 4 | 0 | 40* | 50*
Cc1cc(C)cc(C(=O)N2CC(=O)Nc3ccccc32)c1 | -7 | 5 | 1 | -3 | -1 | · | ·
CCCCOc1cccc(C2/C(=C(\O)c3ccc4c(c3)OCCO4)C(=O)C(=O)N2CCN2CCOCC2)c1 (centres undefined) | -6 | -3 | -2 | 4 | 0 | · | ·

High-throughput results from PubChem.
